The source of these data is PubChem BioAssay AID1496 (Sanford-Burnham Center for Chemical Genomics, 2009).

In all, about 220,000 compounds went through this assay and about 990 (0.45%) were called active.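 Rule for the calls: active = inhibition over about 50% at 20 µM in the single-dose screen (limit read from the data); inactive = the rest.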 The entries come from a sample that favours actives as a whole.

Chain of Runt-related transcription factor 1 (Homo sapiens) + Core-binding factor subunit beta (Homo sapiens) (Q01196 whole entry, looked up, the tested form may be a part): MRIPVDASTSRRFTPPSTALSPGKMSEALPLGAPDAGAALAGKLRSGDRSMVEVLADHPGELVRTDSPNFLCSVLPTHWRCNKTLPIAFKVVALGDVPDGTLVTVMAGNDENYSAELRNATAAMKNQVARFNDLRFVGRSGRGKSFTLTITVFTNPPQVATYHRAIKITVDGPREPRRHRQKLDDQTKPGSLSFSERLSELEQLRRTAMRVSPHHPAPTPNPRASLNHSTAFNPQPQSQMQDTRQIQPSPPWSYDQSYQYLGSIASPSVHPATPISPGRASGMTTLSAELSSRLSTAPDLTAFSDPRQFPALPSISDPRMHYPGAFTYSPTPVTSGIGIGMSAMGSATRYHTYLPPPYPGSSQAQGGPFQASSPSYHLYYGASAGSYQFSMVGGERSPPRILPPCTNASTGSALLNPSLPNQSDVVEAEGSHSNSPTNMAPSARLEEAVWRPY
Chain of Runt-related transcription factor 1 (Homo sapiens) + Core-binding factor subunit beta (Homo sapiens) (Q13951 whole entry, looked up, the tested form may be a part): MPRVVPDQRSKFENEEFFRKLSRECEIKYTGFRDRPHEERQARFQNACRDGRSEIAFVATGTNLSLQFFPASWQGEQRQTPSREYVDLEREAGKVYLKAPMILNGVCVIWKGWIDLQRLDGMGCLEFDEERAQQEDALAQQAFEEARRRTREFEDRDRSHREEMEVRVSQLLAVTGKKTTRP

This assay deals with Runt-related transcription factor 1 (Homo sapiens) + Core-binding factor subunit beta (Homo sapiens) (UniProt Q01196+Q13951). Kind of assay: inhibitors of RUNX1 Runt–CBFb binding, primary screen, biochemical, FRET, Cerulean-Runt, Venus-CBFb, uHTS (AID 1496).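 Note: 0% = DMSO wells and 100% = excess unlabeled CBFb competitor control.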 Conditions: Cerulean-Runt/Venus-CBFb FRET ratio 530/480, 1 h; at 20 µM; hits give high values. Summed up:
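Doses: 20 µM compound in 1% DMSO | Material: Cerulean-labeled Runt domain protein | Amount: Each fluorescent fusion protein 100 nM | Schedule: Two 1 h room-temperature incubations shielded from light | Measured by: FRET fluorescence | Evaluation: Loss of energy transfer signal | Controls: Unlabeled CBFb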
Take `CSC1=NC2(C)CCCCC2C12C=CC(=O)C=C2` (stereo not given): the inhibition was 2.8% (inactive).

Consider `O=C1CSC(=S)N1/N=C/c1ccc(O)c([N+](=O)[O-])c1`, for which the inhibition was 26.4% (inactive).

On to `CC(=O)NNC(=O)c1csc(Cc2c(Cl)sc3ccc(Cl)cc23)n1`, for which the inhibition was 1.6% (inactive).

Turning to `NC(=O)COc1ccc2c3c(c(=O)oc2c1)CCCCC3`, the inhibition is 1.7% (inactive).

As for `O=C(NCC1CCCO1)c1cc(-c2ccccc2)nc2ccccc12` (stereo not given), the inhibition was 1.5% (inactive).

As for `Cc1ccc(-c2nc3ccccc3[nH]c2=O)cc1`, the inhibition is 1.4% (inactive).

As for `CSc1nnc(-c2ccncc2)n1CCCN1CCCC1=O`, the inhibition is -5.5% (inactive).

With `Cc1ccc(-n2c(=O)c(C#N)cc3c(=O)n4ccccc4nc32)cc1C`, the inhibition is 19.9% (inactive).

Turning to `CC(C)Cn1c(N)c(C(=O)NCc2cccs2)c2nc3ccccc3nc21`, the inhibition is 16.3% (inactive).

In the case of `COCC(C)OC(=O)c1c(N)n(CCCN2CCOCC2)c2nc3ccccc3nc12` (stereo not given), the inhibition was 67.9% (active).

Consider `N#CC1=C(N)OC2=C(C(=O)CCC2)C1C1CC=CCC1` (stereo not given), for which the inhibition was -0.5% (inactive).

As to `Brc1ccc(CSc2ccc(-c3ccco3)nn2)cc1`, the inhibition is 53.3% (active).

As for `COC(=O)c1ccccc1N=Nc1c(C)[nH][nH]c1=O`, the inhibition is -3.8% (inactive).

For the molecule `COc1ccc(-c2cn3ccc(C)cc3n2)cc1`, the inhibition is 0.2% (inactive).

Take `N/C(=N\OC(=O)Nc1ccccc1)c1ccno1`: the inhibition was 0.1% (inactive).

As for `CN1CCN(Cc2c(O)ccc3c2oc(=O)c2ccccc23)CC1`, the inhibition is -1.7% (inactive).

`COc1ccc2c(CN3CCN(S(=O)(=O)c4cccs4)CC3)cc(=O)oc2c1`: the inhibition was -1.9% (inactive).

Take `COc1ccc2[nH]c(=S)cc(C)c2c1`: the inhibition is 30.9% (inactive).

As to `O=C(CNCc1cccs1)Nc1cc(S(=O)(=O)N2CCCC2)ccc1Cl`, the inhibition was 4.6% (inactive).

On to `COc1ccc(CNC(=O)c2cc3c(=O)n4ccccc4nc3n(CC3CCCO3)c2=N)cc1` (stereo not given), for which the inhibition is 85.6% (active).

Regarding `O=C(O)c1ccccc1C(=O)Nc1ccccc1[N+](=O)[O-]`, the inhibition is -1.2% (inactive).

`COCCNC(=S)N1CCN(C)CC1`: the inhibition is 0.5% (inactive).

Take `COC(=O)C1=C(C)OC(N)=C(C#N)C1c1cc(OC)ccc1OC` (stereo not given): the inhibition was -2.5% (inactive).

For `COc1ccc(Cl)cc1CSc1ncn[nH]1`, the inhibition was -0.7% (inactive).

For `CCCCCCc1cc2cc(-c3nnc(-c4ccccc4)o3)c(=O)oc2cc1O`, the inhibition is 84.6% (active).

On to `O=C(NCc1ccco1)C1CCCN(S(=O)(=O)c2ccccc2)C1` (stereo not given), for which the inhibition is -0.1% (inactive).

On to `Cc1ccnc(N2C(=O)c3ccccc3C2Nc2ccc3c(c2)OCCO3)c1` (stereo not given), for which the inhibition was 1.5% (inactive).

Take `CCOC(=O)c1c(NC(=S)Nc2ccccc2)sc2c1CCN(C)C2`: the inhibition was 66.5% (active).

Regarding `CCOC(=O)c1cc2c(=O)n3ccccc3nc2n(CC(C)C)c1=NC(=O)c1c(-c2c(F)cccc2Cl)noc1C`, the inhibition is 64.1% (active).

Take `Cc1noc(C)c1-c1nc(CSc2ccc(Cl)cc2)no1`: the inhibition was 0.4% (inactive).

On to `Nc1c(Cl)cc(S(N)(=O)=O)cc1S(N)(=O)=O`, for which the inhibition is 0% (inactive).

Consider `Cc1cccc(N2C(=O)CC(SC(N)=Nc3ccccc3)C2=O)c1` (stereo not given), for which the inhibition is -1.7% (inactive).

Turning to `CCCN(CCC)S(=O)(=O)c1ccc(C(=O)N2CC3CCC(CC3)C2)cc1`, the inhibition was -0.8% (inactive).

With `COc1ccc2cc1Oc1ccc(cc1)C[C@H]1c3cc(c(OC)cc3CCN1C)Oc1c(O)c(OC)cc3c1[C@H](C2)N(C)CC3`, the inhibition was 1.7% (inactive).

Consider `Cc1ccc(-c2cn3cc(C)ccc3n2)cc1`, for which the inhibition is -4.5% (inactive).

What is called inhibition is the relative decrease from the control value, in per cent.
